According to BindingDB's records for doi:10.1021/jm9910324 (University of Camerino, 1999):
Where a name gives a salt, the structure may show the parent alone.

How the values were obtained:
[1] = biological target: T1, Alpha-1D adrenergic receptor (Homo sapiens, UniProt P25100); experiment: The binding affinity was evaluated on cloned human Alpha-1D adrenergic receptor expressed in chinese hamster ovary(CHO) cells by using [3H]-prazosin as radioligand.
T1 sequence (P25100 whole entry): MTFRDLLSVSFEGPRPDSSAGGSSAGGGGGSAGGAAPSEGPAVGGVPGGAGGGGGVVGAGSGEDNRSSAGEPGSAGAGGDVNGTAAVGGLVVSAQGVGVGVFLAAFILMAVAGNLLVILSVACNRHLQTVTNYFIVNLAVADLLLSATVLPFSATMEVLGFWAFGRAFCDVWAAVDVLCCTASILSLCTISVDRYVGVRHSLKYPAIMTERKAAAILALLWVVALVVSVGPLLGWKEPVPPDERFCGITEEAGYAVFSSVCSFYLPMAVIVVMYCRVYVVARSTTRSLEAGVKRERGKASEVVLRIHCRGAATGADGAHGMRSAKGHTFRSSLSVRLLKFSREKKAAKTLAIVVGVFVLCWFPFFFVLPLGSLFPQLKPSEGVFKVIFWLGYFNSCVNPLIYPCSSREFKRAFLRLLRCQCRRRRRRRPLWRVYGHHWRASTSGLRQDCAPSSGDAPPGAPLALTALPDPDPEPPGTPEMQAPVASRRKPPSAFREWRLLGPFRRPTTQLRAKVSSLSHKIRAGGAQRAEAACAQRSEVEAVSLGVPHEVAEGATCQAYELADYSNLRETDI
Summary of the method: (§1)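 Membranes (30 μg protein) from CHO cells stably expressing each human α1 subtype, in 50 mM Tris-HCl pH 7.4. Incubated with 0.1–0.4 nM [3H]prazosin for 30 min at 25 °C, competitor 1 pM–10 μM. Nonspecific binding with 10 μM phentolamine. Ki by Cheng-Prusoff. 2–3 experiments in triplicate.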

[2] = biological target: T2, Alpha-1B adrenergic receptor (Homo sapiens, UniProt P35368); experiment: The binding affinity was evaluated on cloned human Alpha-1B adrenergic receptor expressed in chinese hamster ovary(CHO) cells by using [3H]prazosin as radioligand.; summary of the method: as §1
T2 sequence (P35368 whole entry): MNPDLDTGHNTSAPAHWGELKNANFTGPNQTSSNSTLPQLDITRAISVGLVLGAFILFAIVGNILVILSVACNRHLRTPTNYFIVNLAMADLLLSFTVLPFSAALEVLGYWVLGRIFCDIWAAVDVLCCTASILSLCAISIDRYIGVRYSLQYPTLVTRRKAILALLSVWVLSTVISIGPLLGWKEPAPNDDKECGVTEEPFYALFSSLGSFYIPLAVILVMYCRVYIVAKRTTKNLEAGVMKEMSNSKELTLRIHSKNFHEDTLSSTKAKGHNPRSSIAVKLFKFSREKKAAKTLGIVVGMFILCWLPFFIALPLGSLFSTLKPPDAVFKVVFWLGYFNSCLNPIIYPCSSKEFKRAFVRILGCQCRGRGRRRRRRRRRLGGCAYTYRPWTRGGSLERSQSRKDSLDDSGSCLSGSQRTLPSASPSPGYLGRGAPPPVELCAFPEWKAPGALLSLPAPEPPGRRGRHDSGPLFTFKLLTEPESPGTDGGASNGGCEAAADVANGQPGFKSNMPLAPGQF

[3] = biological target: T3, Alpha-1A adrenergic receptor (Homo sapiens, UniProt P35348); experiment: The binding affinity was evaluated on cloned human Alpha-1A adrenergic receptor expressed in chinese hamster ovary(CHO) cells by using [3H]prazosin as radioligand.; summary of the method: as §1
T3 sequence (P35348 whole entry): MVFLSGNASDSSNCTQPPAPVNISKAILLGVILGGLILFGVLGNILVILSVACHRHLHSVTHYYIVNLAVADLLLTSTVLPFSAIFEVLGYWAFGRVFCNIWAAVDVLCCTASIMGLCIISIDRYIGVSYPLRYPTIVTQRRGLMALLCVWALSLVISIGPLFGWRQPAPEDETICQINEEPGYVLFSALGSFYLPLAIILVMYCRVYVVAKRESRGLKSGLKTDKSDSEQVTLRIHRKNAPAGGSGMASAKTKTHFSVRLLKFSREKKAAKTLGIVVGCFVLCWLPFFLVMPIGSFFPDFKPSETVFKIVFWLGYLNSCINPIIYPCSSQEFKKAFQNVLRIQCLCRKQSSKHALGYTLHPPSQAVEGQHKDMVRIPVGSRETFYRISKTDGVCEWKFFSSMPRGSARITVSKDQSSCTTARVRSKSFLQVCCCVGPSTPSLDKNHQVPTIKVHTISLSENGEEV

[4] = biological target: T4, 5-hydroxytryptamine receptor 1A (Homo sapiens, UniProt P08908); experiment: The binding affinity was evaluated on cloned human 5-hydroxytryptamine 1A receptor expressed in HeLa cells by using DPAT as radioligand.
T4 sequence (P08908 whole entry): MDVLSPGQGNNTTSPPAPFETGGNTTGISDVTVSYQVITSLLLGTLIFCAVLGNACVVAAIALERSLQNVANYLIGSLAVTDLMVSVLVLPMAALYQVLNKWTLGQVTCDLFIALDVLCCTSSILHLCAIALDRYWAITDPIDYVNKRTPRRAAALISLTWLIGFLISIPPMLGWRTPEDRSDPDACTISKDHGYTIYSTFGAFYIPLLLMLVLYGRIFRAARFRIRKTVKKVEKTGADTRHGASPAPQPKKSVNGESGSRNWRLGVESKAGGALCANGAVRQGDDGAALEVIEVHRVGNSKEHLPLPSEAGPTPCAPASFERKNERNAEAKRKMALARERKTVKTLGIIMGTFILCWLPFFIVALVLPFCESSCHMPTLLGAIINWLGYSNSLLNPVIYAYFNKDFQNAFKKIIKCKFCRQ
Summary of the method: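 Membranes from HeLa cells stably expressing human 5-HT1A, in 50 mM Tris-HCl pH 7.4, 2.5 mM MgCl2, 10 μM pargyline. Nonspecific binding with 10 μM 5-HT. Filtration. Ki by Cheng-Prusoff. 2–3 experiments in triplicate.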

[5] = biological target: 5-hydroxytryptamine receptor 2A (Rattus norvegicus, UniProt P14842); experiment: The binding affinity was evaluated on 5-hydroxytryptamine 2A receptor expressed in rat cortex by using [3H]ketanserin as radioligand.
Summary of the method: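 Rat cerebral cortex membranes in Tris-HCl pH 7.4 with 10 μM pargyline and 0.1% ascorbic acid. Incubated 20 min at 37 °C with 0.7–1.3 nM [3H]ketanserin. Nonspecific binding with 2 μM ketanserin. Filtration and scintillation counting. Ki by Cheng-Prusoff. 2–3 experiments in triplicate.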

[6] = biological target: T2, Alpha-1B adrenergic receptor; experiment: The binding affinity was evaluated on cloned human alpha-1B adrenergic receptor expressed in chinese hamster ovary(CHO) cells by using [3H]prazosin as radioligand.; summary of the method: as §1
[7] = biological target: T3, Alpha-1A adrenergic receptor; experiment: The binding affinity was evaluated on cloned human alpha-1A adrenergic receptor expressed in chinese hamster ovary(CHO) cells by using [3H]prazosin as radioligand.; summary of the method: as §1
[8] = biological target: T1, Alpha-1D adrenergic receptor; experiment: The binding affinity was evaluated on cloned human alpha-1D adrenergic receptor expressed in chinese hamster ovary(CHO) cells by using [3H]prazosin as radioligand.; summary of the method: as §1
[9] = biological target: T5, Alpha-2A adrenergic receptor [16-465]/Alpha-2B adrenergic receptor/Alpha-2C adrenergic receptor (Rattus norvegicus, UniProt P19328+P22086+P22909); experiment: The binding affinity was evaluated on alpha-2 adrenergic receptor expressed in rat cortex by using [3H]rauwolscine as radioligand.
T5 construct: 16-465
T5 sequence (P22909 whole entry): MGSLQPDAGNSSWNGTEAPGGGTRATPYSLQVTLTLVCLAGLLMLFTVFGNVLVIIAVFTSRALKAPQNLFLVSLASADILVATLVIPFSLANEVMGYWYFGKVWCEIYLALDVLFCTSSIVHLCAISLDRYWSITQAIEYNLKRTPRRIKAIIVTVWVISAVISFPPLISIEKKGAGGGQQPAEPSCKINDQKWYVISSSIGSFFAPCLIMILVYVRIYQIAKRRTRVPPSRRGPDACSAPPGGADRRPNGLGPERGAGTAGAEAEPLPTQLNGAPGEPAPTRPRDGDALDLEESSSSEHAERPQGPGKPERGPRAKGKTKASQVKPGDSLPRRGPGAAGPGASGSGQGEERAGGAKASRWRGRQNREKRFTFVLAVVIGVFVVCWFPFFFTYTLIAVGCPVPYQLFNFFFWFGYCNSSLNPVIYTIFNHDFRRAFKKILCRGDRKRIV
T5 sequence (P22086 whole entry): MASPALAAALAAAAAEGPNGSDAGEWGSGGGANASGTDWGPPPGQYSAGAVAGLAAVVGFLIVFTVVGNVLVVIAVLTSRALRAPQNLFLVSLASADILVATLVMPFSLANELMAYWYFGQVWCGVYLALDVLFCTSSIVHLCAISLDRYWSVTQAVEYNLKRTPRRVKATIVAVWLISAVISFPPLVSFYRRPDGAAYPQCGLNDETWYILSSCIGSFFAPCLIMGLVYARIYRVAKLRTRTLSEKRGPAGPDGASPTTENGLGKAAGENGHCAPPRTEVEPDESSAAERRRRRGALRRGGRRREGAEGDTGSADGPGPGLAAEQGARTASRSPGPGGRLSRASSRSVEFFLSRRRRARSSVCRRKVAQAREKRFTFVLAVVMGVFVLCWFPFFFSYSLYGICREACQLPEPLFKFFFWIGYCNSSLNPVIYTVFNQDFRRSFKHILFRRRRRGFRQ
T5 sequence (P19328 whole entry): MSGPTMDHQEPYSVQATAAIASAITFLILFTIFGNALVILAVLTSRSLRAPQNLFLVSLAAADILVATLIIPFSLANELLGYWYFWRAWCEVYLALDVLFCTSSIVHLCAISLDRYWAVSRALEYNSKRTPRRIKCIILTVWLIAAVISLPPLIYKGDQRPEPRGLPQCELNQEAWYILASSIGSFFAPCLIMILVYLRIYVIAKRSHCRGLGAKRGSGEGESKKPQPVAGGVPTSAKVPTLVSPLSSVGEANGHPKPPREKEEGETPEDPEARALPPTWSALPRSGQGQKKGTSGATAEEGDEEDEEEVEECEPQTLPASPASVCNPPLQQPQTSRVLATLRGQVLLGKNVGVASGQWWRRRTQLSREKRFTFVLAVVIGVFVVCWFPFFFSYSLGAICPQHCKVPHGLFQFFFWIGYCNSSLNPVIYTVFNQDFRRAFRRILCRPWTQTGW
Summary of the method: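 Male Sprague-Dawley rat cerebral cortex membranes, washed in Tris-HCl pH 7.4 and held in buffer with 10 μM pargiline and 0.1% ascorbic acid. Incubated 30 min at 25 °C with 0.5-1.5 nM [3H]rauwolscine; nonspecific binding with 10 μM phentolamine. Filtration, scintillation counting. Ki from Cheng-Prusoff; 2-3 experiments in triplicate.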

[10] = biological target: D(2) dopamine receptor (Rattus norvegicus, UniProt P61169); experiment: The binding affinity was evaluated on Dopamine receptor D2 expressed in rat striatum by using [3H]spiperone as radioligand
Summary of the method: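 Rat striatum membranes in Tris-HCl with 10 μM pargyline, 0.1% ascorbic acid, 120 mM NaCl, 5 mM KCl, 2 mM CaCl2, 1 mM MgCl2. Incubated 15 min at 37 °C with 0.2–0.6 nM [3H]spiperone. Nonspecific binding with 1 μM (+)-butaclamol. Ki by Cheng-Prusoff. 2–3 experiments in triplicate.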

[11] = biological target: T5, Alpha-2A adrenergic receptor [16-465]/Alpha-2B adrenergic receptor/Alpha-2C adrenergic receptor; experiment: The binding affinity was evaluated on Alpha-2 adrenergic receptor expressed in rat cortex by using [3H]rauwolscine as radioligand.
Summary of the method: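 Male Sprague-Dawley rat cerebral cortex membranes, washed in Tris-HCl pH 7.4 and resuspended with 10 μM pargyline and 0.1% ascorbic acid. Incubated 30 min at 25 °C with 0.5–1.5 nM [3H]rauwolscine. Nonspecific binding with 10 μM phentolamine. Filtration on PEI-treated filters. Ki by Cheng-Prusoff. 2–3 experiments in triplicate.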

Sequence of D(2) dopamine receptor (P61169 whole entry): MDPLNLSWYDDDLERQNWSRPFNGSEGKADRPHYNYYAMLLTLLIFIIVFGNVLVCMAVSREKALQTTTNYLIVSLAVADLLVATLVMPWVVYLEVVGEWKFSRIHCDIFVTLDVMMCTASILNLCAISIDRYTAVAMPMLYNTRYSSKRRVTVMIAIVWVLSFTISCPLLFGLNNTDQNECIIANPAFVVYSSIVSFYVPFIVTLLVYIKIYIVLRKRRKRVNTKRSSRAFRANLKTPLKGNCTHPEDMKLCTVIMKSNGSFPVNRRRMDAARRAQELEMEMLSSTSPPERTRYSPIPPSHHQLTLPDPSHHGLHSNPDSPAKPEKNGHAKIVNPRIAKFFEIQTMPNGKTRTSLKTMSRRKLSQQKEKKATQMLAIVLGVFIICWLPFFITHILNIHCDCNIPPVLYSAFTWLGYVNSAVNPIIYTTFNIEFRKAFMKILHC
Sequence of 5-hydroxytryptamine receptor 2A (P14842 whole entry): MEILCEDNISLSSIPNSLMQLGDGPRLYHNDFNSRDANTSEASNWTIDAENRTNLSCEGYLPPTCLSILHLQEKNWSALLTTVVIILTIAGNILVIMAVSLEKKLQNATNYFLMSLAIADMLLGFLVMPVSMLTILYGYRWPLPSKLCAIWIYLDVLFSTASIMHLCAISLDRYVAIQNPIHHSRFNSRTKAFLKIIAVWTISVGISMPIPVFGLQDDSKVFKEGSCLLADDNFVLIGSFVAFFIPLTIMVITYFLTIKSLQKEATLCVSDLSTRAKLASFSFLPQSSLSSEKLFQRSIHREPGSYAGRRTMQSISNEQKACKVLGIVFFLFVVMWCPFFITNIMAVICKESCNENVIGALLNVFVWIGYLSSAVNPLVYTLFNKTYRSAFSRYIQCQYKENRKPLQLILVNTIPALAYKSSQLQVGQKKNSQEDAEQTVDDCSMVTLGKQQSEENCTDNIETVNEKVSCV

pKi [1] | pKi [2] | pKi [3] | pKi [4] | pKi [7] | pKi [8] | pKi [11] | SMILES | pKi [5] | pKi [6] | pKi [9] | pKi [10]
6.95 | 6.84 | 7.14 | 8.08 | – | – | – | COc1cccc(OC)c1OCCNCC1=Cc2ccccc2OC1c1ccccc1 (stereo not given) | – | – | – | –
7.28 | 6.58 | 8.49 | 6.84 | 6.78 | 6.86 | < 6 | COc1cccc(OC)c1OCCNCC1Oc2ccccc2CC1c1ccccc1 (stereo not given) | < 6 | 6.51 | – | < 6
– | – | – | 6.73 | 9.22 | 7.93 | – | COc1cccc(OC)c1OCCNCC1C(=O)c2ccccc2OC1c1ccccc1 (stereo not given) | 6.2 | 6.84 | < 6 | < 6

Further lines, the compound ahead of its results:

SMILES | pKi [1] | pKi [2] | pKi [3] | pKi [4] | pKi [7] | pKi [8] | pKi [11] | pKi [5] | pKi [6] | pKi [9] | pKi [10]
COc1cccc(OC)c1OCCNCC1C(=O)c2ccccc2CC1c1ccccc1 (stereo not given) | – | – | – | 6.83 | 8.06 | 6.88 | – | 6.63 | 6.11 | 6.45 | < 6
COc1cccc(OC)c1OCCNCCOc1ccccc1OCc1ccccc1 | 10.2 | 9.27 | 9.33 | 7.93 | – | – | – | – | – | – | –
COc1cccc(OC)c1OCCNCC1C(=O)c2ccccc2SC1c1ccccc1 (stereo not given) | – | < 6 | – | 7.36 | 7.42 | 6.37 | – | – | – | – | –
COc1cccc(OC)c1OCCNCC1COc2ccccc2O1 (stereo not given) [WB-4101 hydrochloride] | – | – | – | 8.68 | 9.37 | – | – | 6 | – | 7.83 | 6.91
CCCN(CCC)C1CCc2cccc(O)c2C1 (stereo not given) | – | – | – | – | – | – | – | < 6 | < 6 | 6.08 | < 6
